Source: PubChem BioAssay
Most compounds without a hit are left out; they make up all but 2.2% or so of the library.
NR2E3 ag-1: agonists of human nuclear receptor NR2E3; 320,000 tested, 0.12% active; inhibition of corepressor binding, % at 4.78 µM; Q9Y5X4; GST-NR2E3/biotin-RetCOR TR-FRET, 1536-well;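 active means percent inhibition above the cutoff of mean plus 3 SD of all tested compounds, set per screening campaign, cut at about 20% in these data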;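 further: 0% = DMSO wells and 100% = biotin wells as full block of FRET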
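Material – GST-tagged NR2E3 plus biotinylated RetCOR corepressor · Quantity – NR2E3 fusion 1.35 nM · Times – 5 h incubation at 4 °C · Medium – pH 7.5 Tris-based buffer · Technique – TR-FRET, Eu(K)-anti-GST donor, streptavidin-D2 acceptor, ex 340, em 617/671 nm · Benchmarks – high control biotin, low control 0.6% DMSO · Format – 1536-well plates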
GalR3 antagonist: antagonists of human GalR3; HEK293 GalR3-CNG cAMP membrane potential fluorescence; galR3 body fused to GalR1 C-terminus; inhibition, % at 3 µM; AID 651719; 360,000 tested, 0.44% active;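 active means inhibition above the screen-wide average plus 3 SD, cut at about 13% in these data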;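 further: forskolin and galanin both at EC90 stimulate the cells; cAMP rise reported by CNG channel membrane potential dye signal; 0% = forskolin plus galanin with DMSO and 100% = forskolin alone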
Target sequence (O60755 1-299 limits assumed): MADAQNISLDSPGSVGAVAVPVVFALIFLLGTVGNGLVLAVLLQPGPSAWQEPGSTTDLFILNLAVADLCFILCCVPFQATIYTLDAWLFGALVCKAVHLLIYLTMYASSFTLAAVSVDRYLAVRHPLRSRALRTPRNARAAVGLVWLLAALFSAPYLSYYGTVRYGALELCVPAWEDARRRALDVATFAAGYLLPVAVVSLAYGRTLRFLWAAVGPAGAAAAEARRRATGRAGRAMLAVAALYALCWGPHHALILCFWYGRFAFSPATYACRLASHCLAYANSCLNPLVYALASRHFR
COUP-TFII inh: NR2F2 (human) inhibition, primary screen. AID 686940. HEK293T NGFI-A luciferase reporter, luminescence. inhibition, % at 8.6 µM. P24468. 370,000 tested, 0.7% active;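 active means inhibition above a per-plate cutoff, mean inhibition of test wells between control levels plus 3 SD, cut at about 38% in these data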;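 further: cells cotransfected with COUP-TFII expression vector driving the NGFI-A reporter; 0% = median of COUP-TF2 test wells and 100% = reporter-only cells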
Target sequence (P24468 whole entry, looked up): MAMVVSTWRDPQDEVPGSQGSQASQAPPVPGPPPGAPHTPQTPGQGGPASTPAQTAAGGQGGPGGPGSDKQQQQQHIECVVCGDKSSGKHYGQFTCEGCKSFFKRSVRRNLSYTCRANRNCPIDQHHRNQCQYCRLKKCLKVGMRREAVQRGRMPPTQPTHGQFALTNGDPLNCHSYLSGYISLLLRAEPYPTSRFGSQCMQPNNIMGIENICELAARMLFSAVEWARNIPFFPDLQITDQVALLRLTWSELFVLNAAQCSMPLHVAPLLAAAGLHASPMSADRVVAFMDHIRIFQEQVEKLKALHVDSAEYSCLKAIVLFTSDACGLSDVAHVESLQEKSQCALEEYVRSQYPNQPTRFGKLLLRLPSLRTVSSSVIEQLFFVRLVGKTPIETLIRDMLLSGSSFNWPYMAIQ
NR2E3 ag-2: agonists of human NR2E3 nuclear receptor | CHO-S Gal4-NCOR/VP16-NR2E3 two-hybrid, luciferase | Q9Y5X4 | inhibition of corepressor binding, % at 3.98 µM | AID 602229 | 360,000 tested, 0.35% active;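 active means inhibition above the mean of all tested compounds plus 3 SD, cut at about 70% in these data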;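 further: 0% = DMSO with NR2E3 transfected cells and 100% = cells lacking NR2E3 construct; higher means lower luciferase signal from less NR2E3 corepressor binding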
SMARCA2 activ: activators of SMARCA2 function; activation, % at 9.1 µM; 370,000 tested, 1% active; AID 652017; MG213 cells, MMTV-luciferase reporter, dexamethasone, overnight; in the data active means activation above about 7.8%;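 further: 0% = vehicle wells and 100% = reference activator wells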
VP16 Luc counter: VP16 inhibition counter-screen for COUP-TFII; HEK293 Gal4-VP16 luciferase reporter, luminescence; shares compounds with COUP-TFII inh; 2,500 tested, 25% active; inhibition, % at 8.5 µM; in the data active means inhibition above about 13%
NR2F2 inh conf: confirmation of human COUP-TFII (NR2F2) inhibitors; shares compounds with COUP-TFII inh; HEK293 NGFI-A luciferase reporter, luminescence; inhibition, % at 8.5 µM; 2,500 tested, 45% active; AID 687008;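 active means mean inhibition over three repeats above a set limit taken from the earlier primary screen, cut at about 38% in these data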;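 further: 100% = cells given the luciferase reporter alone without the COUP-TF2 vector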
Numbers without * were called inactive; x = no result shown; ! = not confirmed by another sample.

SMILES	NR2E3 ag-1	GalR3 antagonist	COUP-TFII inh	NR2E3 ag-2	SMARCA2 activ	VP16 Luc counter	NR2F2 inh conf
S=C(NCCCc1cnc[nH]1)NCCCN(Cc1ccc(Cl)cc1)c1ccc(Br)cn1	x	-3.1	37.8*	6.5	-4.8	10.1	-2.1
Cc1ccc(C2=C(O)c3ccccc3C(=O)C2=O)cc1	-6.1	-5.9	15.8	-30.1	-1.0	x	x
CCOC(=O)c1cc2c(=O)n3cccc(C)c3nc2n(CC2CCCO2)c1=NC(C)=O (stereo not drawn)	1.3	-7.0	73.5*!	-18.3	0.7	-5.1	-8.4
CCOC(=O)c1c(NC(=S)N2CCN(C)CC2)sc2c1CCN(C(=O)OCC)C2	3.1	-1.8	39.3*	32.3	-4.7	0.6	7.6
O=C(/C=C/c1ccccc1)c1ccc(NC2=NCCCS2)cc1	-4.1	-3.4	-27.0	-76.1	5.3	x	x
N#CCC[C@@H]1CC[C@]2(CCCN(C(=O)c3cccnc3)C2)O1	x	x	-7.5	x	-3.9	x	x
COc1ccc(/C=C/C(=O)Nc2ccc(C)c(S(=O)(=O)N3CCOCC3)c2)cc1	x	-2.7	68.5*	8.5	-1.7	-19.5	24.5
Cn1cc(S(=O)(=O)N2CCc3ccccc32)cc1C(=O)NC(C)(C)C	1.6	x	59.3*	37.3	-2.3	4.8	45.2*
O=C(NCCN1CCC(n2c(=O)[nH]c3ccccc32)CC1)c1ccc(C(F)(F)F)cc1C(F)(F)F	x	-8.7	43.9*	21.1	-9.2	4.1	18.6
COC(=O)[C@]12C[C@H](CC(=O)NCc3ccccc3)C(=O)N(Cc3ccco3)C1=C[C@H](COCc1ccccc1)O[C@@H]2C	x	x	5.1	x	-2.4	x	x
COc1ccc(CC(=O)Nc2cccc(-c3nnc(-c4ccc(C)cc4)o3)c2)cc1OC	5.0	1.7	-0.8	-24.4	-2.9	x	x
Cc1c(/C(O)=C2/C(=O)C(=O)N(CCN3CCOCC3)C2c2ccco2)cnn1-c1ccccc1 (stereo not drawn)	x	-3.8	60.0*	33.7	-6.4	1.0	45.8*
COc1ccc(-n2c(SCC(=O)N(CC(C)C)CC(C)C)nnc2-c2ccncc2)cc1	x	x	5.9	x	-4.4	x	x
COc1ccc(NC(=O)c2ccc(S(=O)(=O)N(C)c3ccccc3)cc2)cn1	1.2	-5.6	41.1*	12.2	-5.4	-1.6	15.9
c1ccc(C2Nc3ccccc3-c3nc4ccccc4n32)cc1 (stereo not drawn)	0.3	-5.2	-26.5	-83.9	3.7	x	x
CCSc1nc2ccccc2n1C(=O)/C=C/c1ccc(OC)c(OC)c1	-0.1	-1.8	57.5*	-15.4	-9.6	12.5	66.7*
COc1ccc(Cc2nc3ccc(C(=O)N4CCN(C)C(C)C4)cc3o2)cc1OC (stereo not drawn)	0.1	1.1	48.9*	32.8	-0.9	8.9	46.3*
CC[n+]1ccccc1/C=C/c1ccc(N(C)C)cc1	x	-3.6	66.0*	-6.6	-6.5	0.6	50.1*
CN(C)S(=O)(=O)c1cccc(C(=O)N/N=C\c2ccc(-c3ccccn3)cc2)c1	x	x	-4.3	x	-1.8	x	x
CCOC(=O)CC[C@H]1CC[C@]2(CCCN(Cc3ccccc3)C2)O1	x	x	-15.5	x	1.5	x	x
C=CCc1cccc(C=NNC(=O)c2ccco2)c1O	x	x	-61.7	x	-5.2	x	x
O=C(c1ccc(Oc2ccc([N+](=O)[O-])cc2)cc1)N1CCCCCC1	-6.5	-9.1	46.5*	22.9	-2.5	-5.4	14.2
COCCNc1nc(NCc2ccc(C)cc2C)c2sccc2n1	x	-8.6	-3.1	4.7	-6.8	x	x
O=C(c1cc(F)ccc1F)N1CCC(Oc2cccnc2)CC1	x	x	1.7	x	0.5	x	x
CC1CCCN(c2nc(NCc3ccco3)nc(N)c2[N+](=O)[O-])C1 (stereo not drawn)	-0.6	0.5	41.2*	-6.6	-6.6	1.0	4.1
SMILES	NR2E3 ag-1	GalR3 antagonist	COUP-TFII inh	NR2E3 ag-2	SMARCA2 activ	VP16 Luc counter	NR2F2 inh conf
CCN1CCN(C(=O)c2cc(-c3cccnc3)nc3ccc(Br)cc23)CC1	6.4	-5.9	6.4	-9.4	-2.2	x	x
C=CCNC(=S)N/N=C/c1ccc(C(F)(F)F)cc1	-2.1	-4.4	43.2*	7.3	-6.0	-3.0	28.3
O=C(Nc1ccc(S(=O)(=O)N2CCOCC2)cc1)C1CC1	3.6	-6.7	-10.6	-14.0	1.6	x	x
Cc1ccc(-c2cc(N)n(Cc3ccc(Cl)cc3)n2)cc1	-1.8	88.9*	47.6*	-10.2	-1.4	-18.8	21.1
COc1cccc(-c2cnc3c(NC=O)cc(-c4ccccc4)cn23)c1	x	-6.4	-7.6	-42.0	4.3	x	x
O=C(C1CCC(CNS(=O)(=O)c2cccs2)CC1)N1CCN(c2ccc(Cl)cc2)CC1 (stereo not drawn)	-3.1	-9.0	60.3*	36.4	-6.3	4.1	59.5*
CC(C)(C)c1ccc(CNc2nc(-c3ccccn3)nnc2-c2ccccc2)cc1	x	x	49.1*	x	x	9.2	16.2
O=C(N/N=C/c1sc(N2CCOCC2)nc1-c1ccccc1)c1cccc(S(=O)(=O)N2CCCC2)c1	2.3	-3.7	37.6*	17.0	-0.7	2.9	66.8*
Cc1ccc(NC(=O)c2cnn(-c3ccccc3)c2C)cc1	-0.8	-10.3	-27.1	-119.4	2.5	x	x
O=C(c1ccoc1)N1CCN(c2cc(-c3ccccc3)nc3cc(-c4ccccc4)nn23)CC1	x	-7.0	13.6	17.7	-5.2	x	x
CN(C)c1ccc(NC(=S)c2ccccn2)cc1	-3.4	-3.0	41.9*	-52.1	1.1	8.3	38.2*
O=C(OCCCCSc1nnc(-c2cccc3ccccc23)o1)c1ccc(F)cc1	x	x	-9.0	x	x	x	x
CC#CC[N+](C)(C)CCCCCCCCCCCC	-1.4	0.6	44.1*	12.4	-7.2	7.2	26.8
O=C(OC12CCCN(C1)/C(=C/c1ccncc1)C2)c1ccco1 (stereo not drawn)	x	x	38.5*	x	-0.2	5.4	22.6
COC(=O)c1cc(Br)c(=O)n(-c2ccccn2)c1	0.1	0.7	2.3	21.5	-0.7	x	x
CC1Cc2ccccc2N1c1ncnc(N)c1[N+](=O)[O-] (stereo not drawn)	-0.9	6.1	47.3*	-14.6	-6.7	20.7*	34.1
CCC(CO)[n+]1c(C)cc(/C=C2\Sc3ccccc3N2Cc2ccccc2)cc1C (stereo not drawn)	-0.8	9.9	85.1*	11.0	-12.3	22.2*	87.0*
COc1ccc(C(=O)c2ccccc2)c2c(O)ccc(C(=O)c3ccccc3)c12	1.0	-2.9	43.5*	9.9	-2.1	5.3	62.6*
COC(=O)C1CCN(C(=O)CN2CCC(C(=O)c3ccc(C)cc3)CC2)CC1	x	x	-2.5	x	-3.0	x	x
CC1CN(c2nc3ccccc3nc2SCC(=O)N2CCN(S(=O)(=O)c3ccc(F)cc3)CC2)CC(C)O1 (stereo not drawn)	x	x	24.6	x	-3.6	x	x
